In ChEMBL document CHEMBL4689842, “EUbOPEN Chemogenomics Library wave 1” (2021):
Where “and” joins values, the source holds several entries; their conditions need not be identical. Equal entries are not always repeated.

Test system: U2OS
Test: Multiplex assay against U2OS
Type: toxicity, cell-based
Details: human
In short: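 Compound was added to live cells that had been stained at seeding with Hoechst33342, BioTracker Green Microtubule Cytoskeleton Dye, MitoTracker Red and Annexin V Alexa Fluor 680, and imaging followed on a CQ1 microscope at 37°C and 5% CO2. CellPathfinder machine-learning gating divided cells into Hoechst high-intensity objects or normal cells, normal cells into healthy, pyknosed or fragmented nuclei, and pyknosed cells into mitotic or apoptotic. Tubulin, mitochondrial-mass and membrane-permeability phenotypes are per cents of healthy-nucleus cells.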

[1] = 12 h, 1 µM, compound concentration 1 uM, replicate 1
[2] = 12 h, 1 µM, compound concentration 1 uM, replicate 2
[3] = 12 h, 10 µM, compound concentration 10 uM, replicate 1
[4] = 12 h, 10 µM, compound concentration 10 uM, replicate 2
[5] = 24 h, 1 µM, compound concentration 1 uM, replicate 1
[6] = 24 h, 1 µM, compound concentration 1 uM, replicate 2
[7] = 24 h, 10 µM, compound concentration 10 uM, replicate 1
[8] = 24 h, 10 µM, compound concentration 10 uM, replicate 2
[9] = 48 h, 1 µM, compound concentration 1 uM, replicate 1
[10] = 48 h, 1 µM, compound concentration 1 uM, replicate 2
[11] = 48 h, 10 µM, compound concentration 10 uM, replicate 1
[12] = 48 h, 10 µM, compound concentration 10 uM, replicate 2

For `COc1ncc(-c2ccc3nccc(-c4ccnnc4)c3c2)cc1NS(=O)(=O)c1ccc(F)cc1F` [OMIPALISIB], the “Population Apoptotic (%)” value [1] was 65%, the “Population Fragmented Nuclei (%)” value [1] was 13% and the “Population Healthy Nuclei (%)” value [1] was 67%. The “Population Hoechst High Intensity Objects (%)” value [1] was 4%, the “Population Membrane Permeable-Phenotype (%)” value [1] was 6% and the “Population Mitochondria Different-Phenotype (%)” value [1] was 3%. For the same molecule, the “Population Mitotic Cells (%)” value [1] was 34%, the “Population Normal (%)” value [1] was 95% and the “Population Pyknosed Nuclei (%)” value [1] was 18%. The “Population Tubulin-Different-Phenotype (%)” value [1] was 9%, the “Total Cell Count” value [1] was 135 and the “Population Apoptotic (%)” value [2] was 50%. The “Population Fragmented Nuclei (%)” value [2] was 46%, the “Population Healthy Nuclei (%)” value [2] was 42% and the “Population Hoechst High Intensity Objects (%)” value [2] was 7%. For the same molecule, the “Population Membrane Permeable-Phenotype (%)” value [2] was 16%, the “Population Mitochondria Different-Phenotype (%)” value [2] was 16% and the “Population Mitotic Cells (%)” value [2] was 50%. For the same molecule, the “Population Normal (%)” value [2] was 92%, the “Population Pyknosed Nuclei (%)” value [2] was 11% and the “Population Tubulin-Different-Phenotype (%)” value [2] was 23%. The “Total Cell Count” value [2] was 51, the “Population Apoptotic (%)” value [3] was 58% and the “Population Fragmented Nuclei (%)” value [3] was 28%. For the same molecule, the “Population Healthy Nuclei (%)” value [3] was 37%, the “Population Hoechst High Intensity Objects (%)” value [3] was 6% and the “Population Membrane Permeable-Phenotype (%)” value [3] was 14%. The “Population Mitochondria Different-Phenotype (%)” value [3] was 15%, the “Population Mitotic Cells (%)” value [3] was 41% and the “Population Normal (%)” value [3] was 93%. For the same molecule, the “Population Pyknosed Nuclei (%)” value [3] was 33%, the “Population Tubulin-Different-Phenotype (%)” value [3] was 15% and the “Total Cell Count” value [3] was 150. For the same molecule, the “Population Apoptotic (%)” value [4] was 65%, the “Population Fragmented Nuclei (%)” value [4] was 33% and the “Population Healthy Nuclei (%)” value [4] was 27%. The “Population Hoechst High Intensity Objects (%)” value [4] was 7%, the “Population Membrane Permeable-Phenotype (%)” value [4] was 11% and the “Population Mitochondria Different-Phenotype (%)” value [4] was 16%. The “Population Mitotic Cells (%)” value [4] was 34%, the “Population Normal (%)” value [4] was 92% and the “Population Pyknosed Nuclei (%)” value [4] was 39%. For the same molecule, the “Population Tubulin-Different-Phenotype (%)” value [4] was 22%, the “Total Cell Count” value [4] was 77 and the “Population Apoptotic (%)” value [5] was 62%. For the same molecule, the “Population Fragmented Nuclei (%)” value [5] was 19%, the “Population Healthy Nuclei (%)” value [5] was 61% and the “Population Hoechst High Intensity Objects (%)” value [5] was 9%. For the same molecule, the “Population Membrane Permeable-Phenotype (%)” value [5] was 5%, the “Population Mitochondria Different-Phenotype (%)” value [5] was 4% and the “Population Mitotic Cells (%)” value [5] was 37%. The “Population Normal (%)” value [5] was 90%, the “Population Pyknosed Nuclei (%)” value [5] was 18% and the “Population Tubulin-Different-Phenotype (%)” value [5] was 14%. For the same molecule, the “Total Cell Count” value [5] was 135, the “Population Apoptotic (%)” value [6] was 33% and the “Population Fragmented Nuclei (%)” value [6] was 43%. The “Population Healthy Nuclei (%)” value [6] was 40%, the “Population Hoechst High Intensity Objects (%)” value [6] was 11% and the “Population Membrane Permeable-Phenotype (%)” value [6] was 24%. For the same molecule, the “Population Mitochondria Different-Phenotype (%)” value [6] was 17%, the “Population Mitotic Cells (%)” value [6] was 66% and the “Population Normal (%)” value [6] was 88%. The “Population Pyknosed Nuclei (%)” value [6] was 16%, the “Population Tubulin-Different-Phenotype (%)” value [6] was 37% and the “Total Cell Count” value [6] was 50. The “Population Apoptotic (%)” value [7] was 70%, the “Population Fragmented Nuclei (%)” value [7] was 36% and the “Population Healthy Nuclei (%)” value [7] was 25%. For the same molecule, the “Population Membrane Permeable-Phenotype (%)” value [7] was 17%, the “Population Mitochondria Different-Phenotype (%)” value [7] was 25% and the “Population Mitotic Cells (%)” value [7] was 29%. The “Population Pyknosed Nuclei (%)” value [7] was 38%, the “Population Tubulin-Different-Phenotype (%)” value [7] was 17% and the “Total Cell Count” value [7] was 170. The “Population Apoptotic (%)” value [8] was 80%, the “Population Fragmented Nuclei (%)” value [8] was 27% and the “Population Healthy Nuclei (%)” value [8] was 22%. The “Population Hoechst High Intensity Objects (%)” value [8] was 11%, the “Population Membrane Permeable-Phenotype (%)” value [8] was 35% and the “Population Mitochondria Different-Phenotype (%)” value [8] was 28%. The “Population Mitotic Cells (%)” value [8] was 20%, the “Population Normal (%)” value [8] was 88% and the “Population Pyknosed Nuclei (%)” value [8] was 49%. For the same molecule, the “Population Tubulin-Different-Phenotype (%)” value [8] was 42%, the “Total Cell Count” value [8] was 81 and the “Population Apoptotic (%)” value [9] was 59%. The “Population Fragmented Nuclei (%)” value [9] was 23%, the “Population Healthy Nuclei (%)” value [9] was 50% and the “Population Hoechst High Intensity Objects (%)” value [9] was 12%. The “Population Membrane Permeable-Phenotype (%)” value [9] was 7%, the “Population Mitochondria Different-Phenotype (%)” value [9] was 6% and the “Population Mitotic Cells (%)” value [9] was 40%. The “Population Normal (%)” value [9] was 87%, the “Population Pyknosed Nuclei (%)” value [9] was 26% and the “Population Tubulin-Different-Phenotype (%)” value [9] was 16%. For the same molecule, the “Total Cell Count” value [9] was 142, the “Population Apoptotic (%)” value [10] was 47% and the “Population Fragmented Nuclei (%)” value [10] was 43%. For the same molecule, the “Population Healthy Nuclei (%)” value [10] was 32%, the “Population Hoechst High Intensity Objects (%)” value [10] was 15% and the “Population Membrane Permeable-Phenotype (%)” value [10] was 39%. For the same molecule, the “Population Mitochondria Different-Phenotype (%)” value [10] was 43%, the “Population Mitotic Cells (%)” value [10] was 52% and the “Population Normal (%)” value [10] was 84%. The “Population Pyknosed Nuclei (%)” value [10] was 23%, the “Population Tubulin-Different-Phenotype (%)” value [10] was 56% and the “Total Cell Count” value [10] was 59. For the same molecule, the “Population Apoptotic (%)” value [11] was 83%, the “Population Fragmented Nuclei (%)” value [11] was 37% and the “Population Healthy Nuclei (%)” value [11] was 9%. For the same molecule, the “Population Hoechst High Intensity Objects (%)” value [11] was 15%, the “Population Membrane Permeable-Phenotype (%)” value [11] was 46% and the “Population Mitochondria Different-Phenotype (%)” value [11] was 46%. The “Population Mitotic Cells (%)” value [11] was 16%, the “Population Normal (%)” value [11] was 84% and the “Population Pyknosed Nuclei (%)” value [11] was 52%. For the same molecule, the “Population Tubulin-Different-Phenotype (%)” value [11] was 61%, the “Total Cell Count” value [11] was 181 and the “Population Apoptotic (%)” value [12] was 82%. The “Population Fragmented Nuclei (%)” value [12] was 31%, the “Population Healthy Nuclei (%)” value [12] was 19% and the “Population Hoechst High Intensity Objects (%)” value [12] was 18%. For the same molecule, the “Population Membrane Permeable-Phenotype (%)” value [12] was 81%, the “Population Mitochondria Different-Phenotype (%)” value [12] was 72% and the “Population Mitotic Cells (%)” value [12] was 17%. For the same molecule, the “Population Normal (%)” value [12] was 81%, the “Population Pyknosed Nuclei (%)” value [12] was 49% and the “Population Tubulin-Different-Phenotype (%)” value [12] was 72%. For the same molecule, the “Total Cell Count” value [12] was 84.
For `Cn1cncc1[C@@](O)(COc1ccc(C#N)cc1-c1ccc(OC(F)(F)F)cc1)c1ccc(C#N)cc1` [A-108], the “Population Apoptotic (%)” value [3] was 38% and 53%, the “Population Healthy Nuclei (%)” value [3] was 70% and 84% and the “Population Hoechst High Intensity Objects (%)” value [3] was 3%. The “Population Membrane Permeable-Phenotype (%)” value [3] was 31% and 17%, the “Population Mitochondria Different-Phenotype (%)” value [3] was 42% and 25% and the “Population Mitotic Cells (%)” value [3] was 61% and 46%. The “Population Normal (%)” value [3] was 96%, the “Population Pyknosed Nuclei (%)” value [3] was 17% and 11% and the “Total Cell Count” value [3] was 188 and 136. The “Population Apoptotic (%)” value [4] was 43% and 50%, the “Population Healthy Nuclei (%)” value [4] was 60% and 90% and the “Population Hoechst High Intensity Objects (%)” value [4] was 19% and 8%. The “Population Mitochondria Different-Phenotype (%)” value [4] was 63% and 21%, the “Population Mitotic Cells (%)” value [4] was 56% and 50% and the “Population Normal (%)” value [4] was 80% and 91%. The “Total Cell Count” value [4] was 101 and 164, the “Population Fragmented Nuclei (%)” value [7] was 8% and 3% and the “Population Healthy Nuclei (%)” value [7] was 74% and 86%. For the same molecule, the “Population Hoechst High Intensity Objects (%)” value [7] was 2% and 4%, the “Population Membrane Permeable-Phenotype (%)” value [7] was 29% and 11% and the “Population Mitochondria Different-Phenotype (%)” value [7] was 37% and 20%. For the same molecule, the “Population Mitotic Cells (%)” value [7] was 28% and 77%, the “Population Normal (%)” value [7] was 97% and 95% and the “Population Pyknosed Nuclei (%)” value [7] was 17% and 10%. The “Total Cell Count” value [7] was 190 and 184, the “Population Apoptotic (%)” value [8] was 80% and 45% and the “Population Fragmented Nuclei (%)” value [8] was 18%. For the same molecule, the “Population Healthy Nuclei (%)” value [8] was 55% and 85%, the “Population Hoechst High Intensity Objects (%)” value [8] was 7% and the “Population Mitochondria Different-Phenotype (%)” value [8] was 75% and 28%. The “Population Mitotic Cells (%)” value [8] was 19% and 54%, the “Population Normal (%)” value [8] was 92% and the “Population Tubulin-Different-Phenotype (%)” value [8] was 73% and 25%. The “Total Cell Count” value [8] was 88 and 199.
